# Screens deposited in PubChem BioAssay by Sanford-Burnham Center for Chemical Genomics.
# Shown are actives, neighbours in structure and some others; about 0.72% of the full set was active somewhere.
# hIAP block – human IAP inhibition; purified IAP, CDP-Star luminescence, 30 min; inhibition, % at 10 µM; 330,000 tested, 0.12% active;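 active = inhibition reaching a set limit with compound at 10 µM in the primary screen, cut at about 35% in these data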;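 also: plate controls were DMSO wells with enzyme for no effect and no-enzyme buffer wells for full effect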
# Target sequence (P09923 whole entry, looked up): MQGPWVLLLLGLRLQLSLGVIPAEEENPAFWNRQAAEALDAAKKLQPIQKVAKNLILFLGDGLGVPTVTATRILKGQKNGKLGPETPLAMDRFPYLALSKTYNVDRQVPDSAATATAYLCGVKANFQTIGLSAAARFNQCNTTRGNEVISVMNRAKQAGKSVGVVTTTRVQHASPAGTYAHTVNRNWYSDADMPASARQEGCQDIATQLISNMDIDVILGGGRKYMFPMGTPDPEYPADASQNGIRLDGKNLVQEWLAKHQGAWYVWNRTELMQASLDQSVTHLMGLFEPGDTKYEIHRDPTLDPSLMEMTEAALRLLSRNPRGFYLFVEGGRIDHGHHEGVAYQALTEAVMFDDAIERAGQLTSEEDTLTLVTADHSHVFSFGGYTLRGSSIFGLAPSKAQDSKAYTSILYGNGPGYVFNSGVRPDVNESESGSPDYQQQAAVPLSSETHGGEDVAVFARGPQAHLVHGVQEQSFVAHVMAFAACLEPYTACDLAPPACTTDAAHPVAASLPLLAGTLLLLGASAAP
# bIAP act – intestinal alkaline phosphatase (bovine) activation; 200,000 tested, 0.17% active; purified bovine IAP, CDP-star luminescence, 30 min; hits give high values; fold of DMSO-control signal, blank-subtracted; activation factor at 20 µM;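 active = activation factor of 2 or more at 20 µM, a signal rise over negative controls twice the positive control's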
# hIAP activ – increases human intestinal alkaline phosphatase activity. purified human IAP, CDP-Star luminescence, 30 min; hits give high values; 1 = vehicle-only enzyme, 0 = enzyme-free background. 330,000 tested, 0.16% active. activation factor at 10 µM. AID 2524. P09923;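 active = activation factor of the enzyme at least 2-fold when tested at 20 µM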
# bIAP inhibitor – intestinal alkaline phosphatase (bovine) inhibition; AID 1019; 190,000 tested, under 10 active; purified bovine IAP, CDP-star luminescence, 30 min; inhibition, % at 20 µM;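 active = over 50% inhibition of intestinal alkaline phosphatase at 20 µM in the single-dose screen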
#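 Assay system: bovine IAP enzyme; medium: DEA buffer 100 mM, pH 9.8, with MgCl2 1.0 mM, ZnCl2 0.02 mM; doses: 20 µM single dose; incubation: enzyme reaction for 30 min at room temperature; detection: CDP-star luminescence signal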
# mIAP inh – mouse IAP inhibition; purified mouse IAP, CDP-Star luminescence, 30 min; inhibition, % at 10 µM; 330,000 tested, 0.2% active;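 active = inhibition of at least 40% at 10 µM in the primary screen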;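 also: plate controls were DMSO with enzyme for no effect and no enzyme wells for full effect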
# mIAP activ – mouse IAP activation; muIAP, CDP-Star luminescence, 30 min; hits give high values; 1 = vehicle-only enzyme signal, 0 = enzyme-free wells; 330,000 tested, 0.24% active; AID 2805; activation factor at 10 µM;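 active = activation factor of at least 2 at 20 µM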
#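 System: Mouse IAP enzyme | Also added: CDP-Star substrate | Dosing: Compounds dispensed in DMSO | Schedule: 30 min enzyme-substrate-compound incubation at room temperature | Technique: Chemiluminescence readout | Control set: DMSO-only wells and no-enzyme negative control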
# hIAP act confirm – human IAP activation confirmation; shares compounds with hIAP activ; activation (%Activity, negative = activation), % at 8.3 µM; 880 tested, 10% active; purified IAP, CDP-Star luminescence, 30 min; hits give low values;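 active = at least twofold enzyme activation in any of six single-dose repeats, which the averaged readout prints as negative percent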
# An asterisk follows results filed as active; i = inactive; . = not tested or not shown.
SMILES,hIAP block,bIAP act,hIAP activ,bIAP inhibitor,mIAP inh,mIAP activ,hIAP act confirm
CN(C)c1ccc(N=Nc2cccc3ccoc23)cc1,36*,.,0.64,.,28,0.72,-35
Cc1ccc(-c2[nH]ncc2C(=O)c2ccc(Br)cc2)c(O)c1,-105,.,2*,.,1,0.99,1
O=C(NN1C(=O)/C(=C/c2cccc(O)c2)SC1=S)c1ccccc1O,-63,.,1.6,.,38,0.62,.
CCN(c1ccccc1)S(=O)(=O)c1ccc(OC)c(NC(=O)COc2ccc(C(C)=O)cc2)c1,-7,.,1.1,.,6,0.94,.
COc1ccc(S(=O)(=O)N2CCN(CC(=O)c3ccc(O)c(O)c3)CC2)cc1,39*,.,0.61,.,29,0.71,-19
Cc1ccc2oc(C(=O)Nc3nnc(C)s3)c(C)c2c1,5,1,0.95,5,-4,1,.
COc1ccc(CCNC(=O)c2cc(COc3c(F)cccc3F)on2)c(OC)c1,-7,.,1.1,.,-8,1.1,.
COc1ccccc1C1CN(c2ccccc2)N=C1c1cccs1 (centres undefined),60*,1.2,0.4,-25,-53,1.5,-128*
CCn1nnc(-c2ccc(N)cc2)n1,-102,1.1,2*,-7,-2,1,-22
COc1ccc(CNC(=S)Nc2ccccc2)cc1Cl,-6,.,1.1,.,-40,1.4,.
O=C(CCN1CCN(Cc2ccccc2)CC1)NNC(=O)Nc1cccc(C(F)(F)F)c1,-102,.,2*,.,4,0.95,0
C[C@@H](NC(=O)c1[nH]cnc1C(=O)Nc1nccs1)c1ccccc1,-124,.,2.2*,.,3,0.97,12
Cc1ccc(C(=O)Nc2ccccc2N2CCCC2)s1,4,.,0.96,.,-1,1,.
Cc1ccc(C(=O)c2cn[nH]c2-c2cc(Cl)ccc2O)cc1,-7,1.5,1.1,-51,3,0.97,.
CC(C)(C)c1cc(C2=CSC3=NCCN23)cc(C(C)(C)C)c1O,-35,.,1.3,.,1,0.99,.
COCCN(CC(=O)Nc1cccc(C)c1C)C(=O)c1oc2ccccc2c1C,-8,.,1.1,.,-5,1,.
CCn1ncc(/C=N/NC(=O)c2ccc3c(c2)OCO3)c1C,-14,0.9,1.1,5,-7,1.1,.
CC1CCCCN1CCn1c(=S)[nH]c2cc3c(cc2c1=O)OCO3 (centres undefined),1,1.1,0.99,-9,11,0.89,.
Cc1c(Cl)cccc1NC(=O)COC(=O)c1ccc(CN2CCCC2=O)cc1,7,.,0.93,.,-8,1.1,.
CCCNC(=S)NNC(=O)c1cc(C2CC2)nc2ccccc12,-117,.,2.2*,.,5,0.95,0
Cc1cc(C(=O)NNC(=O)COc2c(C)cc(Br)cc2C)n[nH]1,-120,.,2.2*,.,22,0.78,0
CCOc1cc(/C=N/NC(=O)C(=O)N/N=C/c2ccc(O)c(OCC)c2)ccc1O,38*,.,0.62,.,18,0.82,-48*
CCCCCN1CC(O)=C(c2nc3ccccc3[nH]2)C1=N,-111,1.1,2.1*,-13,-30,1.3,-45
N#C/C(=C\c1ccc(N2CCCC2)c([N+](=O)[O-])c1)c1nc2ccccc2[nH]1,35*,0.8,0.65,21,12,0.88,-1
COc1cccc(NC(=S)NC2CC3CCCC(C2)N3C2CCCC2)c1 (centres undefined),-24,1.2,1.2,-22,-30,1.3,.
SMILES,hIAP block,bIAP act,hIAP activ,bIAP inhibitor,mIAP inh,mIAP activ,hIAP act confirm
CC(=O)NNc1ncnc2c1cnn2-c1ccc(C)c(Cl)c1,-57,1.1,1.6,-14,-18,1.2,.
Cn1ncc2c(NNC(=O)c3ccc(O)cc3)ncnc21,-19,1.3,1.2,-33,30,0.7,.
O=C(NCCCc1ccccc1)C1CC1,-13,.,1.1,.,-7,1.1,.
O=C(CCl)c1ccc2[nH]c(=O)oc2c1,1,.,0.99,.,31,0.69,.
CCC(=O)N1CCN(c2ccccc2NC(=O)COc2ccc(C(C)C)cc2)CC1,29,.,0.71,.,-1,1,.
C/C=C(\C)C(=O)O[C@H](c1cc2ccc(=O)oc2cc1OC)[C@@H](O)C(C)(C)O,10,.,0.9,.,1,0.99,.
O=C(N/N=C/c1ccco1)c1cc(-c2ccc3ccccc3c2)n[nH]1,-108,1.4,2.1*,-42,4,0.96,-15
COC(=O)CN1C(=O)C(O)(CC(=O)c2ccccc2)c2ccccc21 (centres undefined),-17,0.9,1.2,6,-1,1,.
CN1CCN(c2cc(N3CCN(C(=O)c4ccco4)CC3)c3c4c(onc24)-c2ccccc2C3=O)CC1,42*,.,0.57,.,17,0.83,3
CCOc1ccc(CC(=O)NNC(=S)NC2CCCCC2)cc1OCC,-110,0.9,2.1*,6,-2,1,-80*
Nc1c(N2CCCC2)cc(Cl)c2nonc12,35*,0.7,0.65,26,12,0.88,41
Cc1ccc(C)c(NCC(=O)NNC(=S)Nc2ccccc2)c1,-103,1.2,2*,-16,16,0.84,-39
CSCCC(NS(=O)(=O)c1ccc(C)cc1)C(=O)NNC(=O)c1csc(N2CCOCC2)n1 (centres undefined),-103,.,2*,.,32,0.68,48
Cc1csc(NC(=O)CCNC(=O)c2ccccc2Cl)n1,-2,1,1,2,-3,1,.
Oc1ccc(Br)cc1/C=N/NC(=S)NCCc1ccccc1,-6,.,1.1,.,7,0.93,.
CCCN1C(=O)/C(=C2/C=Cc3ccccc3N2CC)SC1=S,38*,1,0.62,4,34,0.66,6
COC(=O)N/N=C(C)\C=C\c1ccco1,-7,6.4*,1.1,i,1,0.99,.
COc1ccc(F)cc1S(=O)(=O)n1nc(C)cc1C,40*,.,0.6,.,2,0.97,-62
Nc1ccc(S(=O)(=O)N2CCc3ccccc32)cc1,38*,.,0.62,.,-3,1,-26
Cc1ccc(NS(=O)(=O)c2ccc(NC(=O)C3CC3)cc2)c(C)c1,36*,.,0.64,.,-10,1.1,-2
CCc1noc(C)c1C(=O)OCC(=O)c1ccccc1OC,8,.,0.92,.,-4,1,.
C[C@@H]1O[C@@H](O[C@@H]2C(=O)c3c(O)cc(O)cc3O[C@H]2c2ccc(O)c(O)c2)[C@H](O)[C@H](O)[C@H]1O,35*,.,0.65,.,14,0.86,-43
CC(NS(=O)(=O)c1ccc(Br)cc1)C(=O)Nc1nc2ccccc2[nH]1 (centres undefined),-112,.,2.1*,.,12,0.88,67
Cc1c2n(c3ccccc13)CCN(C)C2,-1,.,1,.,-5,1.1,.
C=CCc1ccccc1Oc1cc(F)nc(N)n1,15,.,0.85,.,4,0.96,.
O=C(C1CCN(S(=O)(=O)c2ccccc2)CC1)N1CCOCC1,40*,0.9,0.6,10,9,0.91,-26
COC(=O)c1ccc(N/C(C)=C/C(=O)c2ccc(C)o2)cc1,36*,1,0.64,2,12,0.89,-3
